Measurements published in ChEMBL document CHEMBL1649314, “Experimental murine scedosporiosis: histopathology and azole treatment” (2010).
Converted amounts (≈) assume the structure as drawn. The source made the active and inactive calls. The calls are words filed in the database; no cut-off is given here.

Tests used:
Scedosporium boydii [1] = assay: Antifungal activity against Scedosporium boydii FMR 6694 infected in immunosuppressed OF1 mouse assessed as reduction in kidney fungal burden at 10 mg/kg, po BID administered 24 hrs postinfection for 10 days measured after 20 days; type: functional, organism-based; set-up: dose 10 mg/kg
Scedosporium apiospermum [2] = assay: Antifungal activity against Scedosporium apiospermum IHEM 14464 infected in immunosuppressed OF1 mouse assessed as reduction in kidney fungal burden at 10 mg/kg, po BID administered 24 hrs postinfection for 10 days measured after 20 days; type: functional, organism-based; set-up: dose 10 mg/kg
Scedosporium aurantiacum [3] = assay: Antifungal activity against Scedosporium aurantiacum IHEM 15458 infected in immunosuppressed OF1 mouse assessed as reduction in brain fungal burden at 40 mg/kg, po BID administered 24 hrs postinfection for 10 days measured after 20 days; type: functional, organism-based; set-up: dose 40 mg/kg
Scedosporium boydii [4] = assay: Antifungal activity against Scedosporium boydii FMR 6694 infected in immunosuppressed OF1 mouse assessed as prolonged survival of mouse at 20 mg/kg, po BID administered 24 hrs postinfection for 10 days measured after 20 days; type: functional, organism-based; set-up: dose 20 mg/kg
Outline: (§1)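 Male OF1 mice, groups of 10, immunosuppressed 1 day before infection with cyclophosphamide 200 mg/kg i.p. plus 5-fluorouracil 150 mg/kg i.v. Infected i.v. via tail vein with 1 × 10^4 CFU in 0.2 ml saline. Oral treatment began 24 h post-challenge for 10 days. Mice checked daily for 20 days. Survival by Kaplan-Meier, compared by log rank test.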

Scedosporium apiospermum [5] = assay: Antifungal activity against Scedosporium apiospermum IHEM 14464 infected in immunosuppressed OF1 mouse assessed as prolonged survival of mouse at 20 mg/kg, po BID administered 24 hrs postinfection for 10 days measured after 20 days; type: functional, organism-based; set-up: dose 20 mg/kg; outline: as §1
Scedosporium boydii [6] = assay: Antifungal activity against Scedosporium boydii FMR 8627 by broth dilution method; type: functional
Scedosporium apiospermum [7] = assay: Antifungal activity against Scedosporium apiospermum IHEM 14464 by broth dilution method; type: functional
[8] = Antifungal activity against Scedosporium aurantiacum CBS 116910 infected in immunosuppressed OF1 mouse assessed as prolonged survival of mouse at 10 mg/kg, po BID administered 24 hrs postinfection for 10 days measured after 20 days; type: functional, organism-based; set-up: dose 10 mg/kg; outline: as §1
Scedosporium boydii [9] = assay: Antifungal activity against Scedosporium boydii FMR 6694 infected in immunosuppressed OF1 mouse assessed as prolonged survival of mouse at 10 mg/kg, po BID administered 24 hrs postinfection for 10 days measured after 20 days; type: functional, organism-based; set-up: dose 10 mg/kg; outline: as §1
Scedosporium boydii [10] = assay: Antifungal activity against Scedosporium boydii FMR 6694 infected in immunosuppressed OF1 mouse assessed as reduction in brain fungal burden at 20 mg/kg, po BID administered 24 hrs postinfection for 10 days measured after 20 days; type: functional, organism-based; set-up: dose 20 mg/kg
Scedosporium aurantiacum [11] = assay: Antifungal activity against Scedosporium aurantiacum IHEM 15458 infected in immunosuppressed OF1 mouse assessed as reduction in kidney fungal burden at 10 mg/kg, po BID administered 24 hrs postinfection for 10 days measured after 20 days; type: functional, organism-based; set-up: dose 10 mg/kg
Scedosporium boydii [12] = assay: Antifungal activity against Scedosporium boydii FMR 6694 infected in immunosuppressed OF1 mouse assessed as reduction in brain fungal burden at 40 mg/kg, po BID administered 24 hrs postinfection for 10 days measured after 20 days; type: functional, organism-based; set-up: dose 40 mg/kg
Scedosporium aurantiacum [13] = assay: Antifungal activity against Scedosporium aurantiacum CBS 116910 infected in immunosuppressed OF1 mouse assessed as reduction in brain fungal burden at 20 mg/kg, po BID administered 24 hrs postinfection for 10 days measured after 20 days; type: functional, organism-based; set-up: dose 20 mg/kg
Scedosporium apiospermum [14] = assay: Antifungal activity against Scedosporium apiospermum CBS 117407 infected in immunosuppressed OF1 mouse assessed as reduction in kidney fungal burden at 20 mg/kg, po BID administered 24 hrs postinfection for 10 days measured after 20 days; type: functional, organism-based; set-up: dose 20 mg/kg
Scedosporium aurantiacum [15] = assay: Antifungal activity against Scedosporium aurantiacum CBS 116910 infected in immunosuppressed OF1 mouse assessed as reduction in kidney fungal burden at 10 mg/kg, po BID administered 24 hrs postinfection for 10 days measured after 20 days; type: functional, organism-based; set-up: dose 10 mg/kg
Scedosporium boydii [16] = assay: Antifungal activity against Scedosporium boydii FMR 8627 infected in immunosuppressed OF1 mouse assessed as prolonged survival of mouse at 20 mg/kg, po BID administered 24 hrs postinfection for 10 days measured after 20 days; type: functional, organism-based; set-up: dose 20 mg/kg
Outline: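 Male OF1 mice were immunosuppressed 1 day before infection with cyclophosphamide 200 mg/kg i.p. plus 5-fluorouracil 150 mg/kg i.v. They were infected i.v. via a lateral tail vein with 1 × 10^4 CFU/mouse in 0.2 ml saline. Oral dosing was 10 or 20 mg/kg twice daily, or 20 or 40 mg/kg once daily (those mice and controls drank grapefruit juice from day −3). Dosing ran 24 h post-challenge for 10 days; 10 mice/group; observed daily to day 20; Kaplan-Meier with log rank test.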

Scedosporium apiospermum [17] = assay: Antifungal activity against Scedosporium apiospermum IHEM 14464 infected in immunosuppressed OF1 mouse assessed as reduction in brain fungal burden at 40 mg/kg, po BID administered 24 hrs postinfection for 10 days measured after 20 days; type: functional, organism-based; set-up: dose 40 mg/kg
Scedosporium boydii [18] = assay: Antifungal activity against Scedosporium boydii FMR 8627 infected in immunosuppressed OF1 mouse assessed as reduction in kidney fungal burden at 20 mg/kg, po BID administered 24 hrs postinfection for 10 days measured after 20 days; type: functional, organism-based; set-up: dose 20 mg/kg
Scedosporium apiospermum [19] = assay: Antifungal activity against Scedosporium apiospermum CBS 117407 infected in immunosuppressed OF1 mouse assessed as reduction in brain fungal burden at 40 mg/kg, po BID administered 24 hrs postinfection for 10 days measured after 20 days; type: functional, organism-based; set-up: dose 40 mg/kg
[20] = Antifungal activity against Scedosporium aurantiacum IHEM 15458 infected in immunosuppressed OF1 mouse assessed as prolonged survival of mouse at 10 mg/kg, po BID administered 24 hrs postinfection for 10 days measured after 20 days; type: functional, organism-based; set-up: dose 10 mg/kg; outline: as §1
Scedosporium apiospermum [21] = assay: Antifungal activity against Scedosporium apiospermum CBS 117407 by broth dilution method; type: functional
Scedosporium apiospermum [22] = assay: Antifungal activity against Scedosporium apiospermum CBS 117407 infected in immunosuppressed OF1 mouse assessed as prolonged survival of mouse at 10 mg/kg, po BID administered 24 hrs postinfection for 10 days measured after 20 days; type: functional, organism-based; set-up: dose 10 mg/kg; outline: as §1
Scedosporium boydii [23] = assay: Antifungal activity against Scedosporium boydii FMR 6694 by broth dilution method; type: functional
Scedosporium apiospermum [24] = assay: Antifungal activity against Scedosporium apiospermum CBS 117407 infected in immunosuppressed OF1 mouse assessed as prolonged survival of mouse at 20 mg/kg, po BID administered 24 hrs postinfection for 10 days measured after 20 days; type: functional, organism-based; set-up: dose 20 mg/kg; outline: as §1
Scedosporium boydii [25] = assay: Antifungal activity against Scedosporium boydii FMR 8627 infected in immunosuppressed OF1 mouse assessed as reduction in kidney fungal burden at 10 mg/kg, po BID administered 24 hrs postinfection for 10 days measured after 20 days; type: functional, organism-based; set-up: dose 10 mg/kg
Scedosporium apiospermum [26] = assay: Antifungal activity against Scedosporium apiospermum IHEM 14464 infected in immunosuppressed OF1 mouse assessed as reduction in kidney fungal burden at 20 mg/kg, po BID administered 24 hrs postinfection for 10 days measured after 20 days; type: functional, organism-based; set-up: dose 20 mg/kg
Scedosporium aurantiacum [27] = assay: Antifungal activity against Scedosporium aurantiacum CBS 116910 infected in immunosuppressed OF1 mouse assessed as reduction in kidney fungal burden at 20 mg/kg, po BID administered 24 hrs postinfection for 10 days measured after 20 days; type: functional, organism-based; set-up: dose 20 mg/kg
Scedosporium apiospermum [28] = assay: Antifungal activity against Scedosporium apiospermum IHEM 14464 infected in immunosuppressed OF1 mouse assessed as reduction in brain fungal burden at 20 mg/kg, po BID administered 24 hrs postinfection for 10 days measured after 20 days; type: functional, organism-based; set-up: dose 20 mg/kg

## CC[C@@H]([C@H](C)O)n1ncn(-c2ccc(N3CCN(c4ccc(OC[C@@H]5CO[C@@](Cn6cncn6)(c6ccc(F)cc6F)C5)cc4)CC3)cc2)c1=O [POSACONAZOLE]
Scedosporium boydii [1]
  Activity: inactive
Scedosporium apiospermum [2]
  Activity: Active
Scedosporium aurantiacum [3]
  Activity: Active
Scedosporium boydii [4]
  Activity: Active
Scedosporium apiospermum [5]
  Activity: Active
Scedosporium boydii [6]
  MIC: 1 µg/mL (≈ 1.43 µM)
Scedosporium apiospermum [7]
  MIC: 0.5 µg/mL (≈ 0.713 µM)
[8]
  Activity: Active
Scedosporium boydii [9]
  Activity: Active
Scedosporium boydii [10]
  Activity: inactive
Scedosporium aurantiacum [11]
  Activity: Active
Scedosporium boydii [12]
  Activity: inactive
Scedosporium aurantiacum [13]
  Activity: Active
Scedosporium apiospermum [14]
  Activity: Active
Scedosporium aurantiacum [15]
  Activity: Active
Scedosporium boydii [16]
  Activity: Active
Scedosporium apiospermum [17]
  Activity: Active
Scedosporium boydii [18]
  Activity: Active
Scedosporium apiospermum [19]
  Activity: Active
[20]
  Activity: Active
Scedosporium apiospermum [21]
  MIC: 1 µg/mL (≈ 1.43 µM)
Scedosporium apiospermum [22]
  Activity: Active
Scedosporium boydii [23]
  MIC: 1 µg/mL (≈ 1.43 µM)
Scedosporium apiospermum [24]
  Activity: Active
Scedosporium boydii [25]
  Activity: Active
Scedosporium apiospermum [26]
  Activity: Active
Scedosporium aurantiacum [27]
  Activity: Active
Scedosporium apiospermum [28]
  Activity: Active
